Assay results published in ChEMBL document CHEMBL4373659, “Synthetic studies on the reverse antibiotic natural products, the nybomycins” (2019).
Activity calls are given as the source filed them. The rule behind the calls is not given here.

What was measured:
[1] = system: Staphylococcus aureus; test: Antibacterial activity against fluoroquinolone sensitive Staphylococcus aureus SH1000 assessed as zone of inhibition at 1 mmol after 24 hrs Kirby-Bauer disc diffusion method; type: functional
How it was run: (§1)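 Compounds dissolved in CHCl3 as 1 mmol or 10 mmol solutions; 20 µL loaded per sterile 6 mm paper disc and dried 30 min at 37 °C; 7 discs per concentration. Single colony grown in Mueller-Hinton broth with aeration for 6 h at 37 °C, diluted in PBS to 0.5 McFarland, then swabbed in three directions onto Mueller-Hinton agar. Discs applied; incubated 24 h at 37 °C.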

[2] = system: Staphylococcus aureus; test: Antibacterial activity against fluoroquinolone sensitive Staphylococcus aureus SH1000 assessed as zone of inhibition at 10 mmol after 24 hrs Kirby-Bauer disc diffusion method; type: functional
How it was run: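 Discs: 6 mm autoclaved paper discs each loaded with 20 μL of compound in CHCl3 (1 or 10 mmol solutions), dried 30 min at 37 °C; 7 discs per compound per level. Inoculum: single colony grown 6 h at 37 °C with aeration in Mueller-Hinton broth, diluted with PBS to 0.5 McFarland, swabbed three directions onto Mueller-Hinton agar. Plates incubated 24 h at 37 °C.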

[3] = system: Staphylococcus aureus; test: Antibacterial activity against fluoroquinolone resistant Staphylococcus aureus USA300 JE2 assessed as zone of inhibition at 1 mmol after 24 hrs Kirby-Bauer disc diffusion method; type: functional; how it was run: as §1
[4] = system: Staphylococcus aureus; test: Antibacterial activity against fluoroquinolone resistant Staphylococcus aureus USA300 JE2 assessed as zone of inhibition at 10 mmol after 24 hrs Kirby-Bauer disc diffusion method; type: functional; how it was run: as §1
[5] = system: Staphylococcus aureus; test: Antibacterial activity against fluoroquinolone sensitive Staphylococcus aureus SH1000 at 32 mmol after 24 hrs Kirby-Bauer disc diffusion method; type: functional, organism-based
[6] = system: Staphylococcus aureus; test: Antibacterial activity against fluoroquinolone resistant Staphylococcus aureus USA300 JE2 at 32 mmol after 24 hrs Kirby-Bauer disc diffusion method; type: functional, organism-based

CCn1c(=O)cc(C)c2cc3c(C)cc(=O)n4c3c(c21)OCCC4
inhibition zone (IZ) [1]: 0 cm
inhibition zone (IZ) [2]: 2.3 cm
inhibition zone (IZ) [3]: 0 cm
inhibition zone (IZ) [4]: 2.7 cm

CCOc1cc(C)c2cc3c(C)cc(=O)n4c3c(c2n1)OC4
inhibition zone (IZ) [1]: 0 cm
inhibition zone (IZ) [2]: 0 cm
inhibition zone (IZ) [3]: 0 cm
inhibition zone (IZ) [4]: 0 cm
Activity [5]: inactive
Activity [6]: inactive

O=C(O)c1cn(C2CC2)c2cc(N3CCNCC3)c(F)cc2c1=O [CIPROFLOXACIN]
inhibition zone (IZ) [1]: 1.8 cm
inhibition zone (IZ) [2]: 3.1 cm
inhibition zone (IZ) [3]: 0 cm
inhibition zone (IZ) [4]: 1.2 cm

CCn1c(=O)cc(C)c2cc3c(C)cc(=O)n4c3c(c21)OCC4
inhibition zone (IZ) [1]: 0 cm
inhibition zone (IZ) [2]: 2.2 cm
inhibition zone (IZ) [3]: 1.8 cm
inhibition zone (IZ) [4]: 3.2 cm

CCn1c(=O)cc(C)c2cc3c(C)cc(=O)n4c3c(c21)OC4
inhibition zone (IZ) [1]: 0 cm
inhibition zone (IZ) [2]: 1.8 cm
inhibition zone (IZ) [3]: 1.4 cm
inhibition zone (IZ) [4]: 2.9 cm

CCOc1cc(C)c2cc3c(C)cc(=O)n4c3c(c2n1)OCCC4
inhibition zone (IZ) [1]: 0 cm
inhibition zone (IZ) [2]: 0 cm
inhibition zone (IZ) [3]: 0 cm
inhibition zone (IZ) [4]: 0 cm

CCOc1cc(C)c2cc3c(C)cc(=O)n4c3c(c2n1)OCC4
inhibition zone (IZ) [1]: 0 cm
inhibition zone (IZ) [2]: 0 cm
inhibition zone (IZ) [3]: 0 cm
inhibition zone (IZ) [4]: 1 cm
